The target in assay [1] is T1, Cathepsin B-like cysteine protease (Trypanosoma brucei, UniProt Q6R7Z5).
T1 sequence (Q6R7Z5 whole entry): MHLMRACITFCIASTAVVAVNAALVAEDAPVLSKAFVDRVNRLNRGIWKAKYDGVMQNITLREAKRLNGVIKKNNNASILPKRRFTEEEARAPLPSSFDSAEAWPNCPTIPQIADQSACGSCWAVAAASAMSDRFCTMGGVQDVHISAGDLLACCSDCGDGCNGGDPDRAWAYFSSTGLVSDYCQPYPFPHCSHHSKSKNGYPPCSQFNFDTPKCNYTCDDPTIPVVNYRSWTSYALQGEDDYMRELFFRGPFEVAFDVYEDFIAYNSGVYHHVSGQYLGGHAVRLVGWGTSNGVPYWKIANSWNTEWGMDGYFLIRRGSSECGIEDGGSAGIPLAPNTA
The assay can be described thus: Inhibition of Trypanosoma brucei cathepsin B-like cysteine protease. An outline of the steps:
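Recombinant TbcatB zymogen expressed in Pichia pastoris, purified by HIC and anion exchange, titrated with CA074; 35 nM final. Inhibitor preincubated 20 min at room temperature, then Z-Phe-Arg-AMC (10 µM final). Initial rate from fluorescence (ex 350/em 460 nm) over 10 min. Triplicate. Sigmoidal IC50 fit.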

In a further assay the test system is Trypanosoma brucei. Kind of assay: Antitrypanosomal activity against Trypanosoma brucei. The class given is functional, organism-based. In outline: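 Culture-adapted bloodstream T. brucei grown in HMI-9 with pen/strep, 10% heat-inactivated FBS and 10% Serum Plus at 37 °C, 5% CO2, diluted to 1 × 10^4 cells/mL. Inhibitor added from DMSO, 48 h at 37 °C, then 1 h room-temperature equilibration. Cell Titer Glo luminescence read after 8 min. Quadruplicate. IC50 by curve fitting. Values shift up to 10-fold with FBS lot.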

A further assay addresses Cathepsin B (Homo sapiens, UniProt P07858). Kind of assay: Inhibition of human liver cathepsin B. An outline of the steps:
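Human liver enzyme at 0.56 ng/mL final in sodium acetate pH 5.5 buffer with 4 mM DTT, 0.01% Triton X-100, 0.5 mM EDTA. 20 min room-temperature preincubation with inhibitor, then Z-Arg-Arg-AMC (10 µM final). Quadruplicate. Sigmoidal IC50 fit.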

Another assay deals with Procathepsin L (Homo sapiens, UniProt P07711). The assay can be described thus: Inhibition of human liver cathepsin L. In outline: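 Inhibitor preincubated 20 min at room temperature before Z-Phe-Arg-AMC (10 µM final). Initial rate from fluorescence (ex 350/em 460 nm) over 10 min. Quadruplicate. Sigmoidal IC50 fit.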

The text below walks through data of ChEMBL document CHEMBL1140721, “Development of potent purine-derived nitrile inhibitors of the trypanosomal protease TbcatB” (J Med Chem, 2008).

The structures appear in SMILES notation. pIC50: −log10 of the molar value.

Chain of Procathepsin L (P07711 whole entry): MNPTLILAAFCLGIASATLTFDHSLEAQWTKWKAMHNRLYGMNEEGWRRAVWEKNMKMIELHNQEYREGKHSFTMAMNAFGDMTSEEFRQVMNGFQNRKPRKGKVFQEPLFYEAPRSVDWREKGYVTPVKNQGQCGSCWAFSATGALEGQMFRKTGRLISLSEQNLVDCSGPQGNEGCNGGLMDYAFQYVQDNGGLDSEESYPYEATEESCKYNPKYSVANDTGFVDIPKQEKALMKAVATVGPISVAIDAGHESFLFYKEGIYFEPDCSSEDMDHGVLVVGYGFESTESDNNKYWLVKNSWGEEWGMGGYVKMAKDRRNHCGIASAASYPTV

The term pIC50 denotes the IC50 on a negative log10 scale, so that one unit is a factor of ten. Lower therefore signals a large IC50. Take `CCCCCCNc1nc(C#N)nc2c1ncn2C1CCCC1`: the pIC50 in assay [1] is less than 4.60; in the assay with Trypanosoma brucei it was 5.82; at Cathepsin B it was less than 4.52; against Procathepsin L, 4.55.
The matching figures for `CCCCCCNc1nc(C#N)nc2c1ncn2Cc1ccccc1`: less than 4.60, 6.15, less than 4.52 and less than 4.52.
The matching figures for `CCCCn1cnc2c(NC(C)c3ccccc3)nc(C#N)nc21` (stereo not drawn): less than 4.60, 5.82, less than 4.52 and 5.03.
As to `CCC(C)CNc1nc(C#N)nc2c1ncn2Cc1ccccc1` (stereo not drawn), the pIC50 is 5.30 in assay [1], 5.47 with Trypanosoma brucei, less than 4.52 at Cathepsin B and 5.23 on Procathepsin L.
For `N#Cc1nc(NC2CCCCC2)c2ncn(C3CCCCC3)c2n1`, in that order: 5.08, 5.85, 4.63 and 5.48.
As for `CC(Nc1nc(C#N)nc2c1ncn2C1CCCC1)c1ccccc1` (stereo not drawn), the pIC50 in assay [1] was less than 4.60; in the assay with Trypanosoma brucei it was 5.47; on Cathepsin B it was less than 4.52; against Procathepsin L, 4.93.
As for `COc1ccc(CNc2nc(C#N)nc3c2ncn3C2CCCC2)cc1`, the pIC50 in assay [1] was 5.15; with Trypanosoma brucei, 6.10; at Cathepsin B it was less than 4.52; against Procathepsin L, 5.40.
For `CCCCn1cnc2c(NCc3cccc(C)c3)nc(C#N)nc21`, in that order: 4.96, 6.57, less than 4.52 and 5.41.
Regarding `Cc1cccc(CNc2nc(C#N)nc3c2ncn3CC2CCCCC2)c1`, the pIC50 in assay [1] was less than 4.60; in the assay on Trypanosoma brucei it was 5.66; against Cathepsin B, less than 4.52; against Procathepsin L, less than 4.52.
Take `N#Cc1nc(NCc2ccc(Cl)cc2)c2ncn(C3CCCC3)c2n1`: the pIC50 in assay [1] is 4.72; in the assay on Trypanosoma brucei, 5.92; on Cathepsin B it was less than 4.52; on Procathepsin L it was 4.87.
For the compound `N#Cc1nc(NCc2ccc(Cl)cc2)c2ncn(Cc3ccccc3)c2n1`, the pIC50 was less than 4.60 in assay [1], 5.82 with Trypanosoma brucei, less than 4.52 against Cathepsin B and less than 4.52 against Procathepsin L.
Take `CCCCn1cnc2c(NCc3ccccc3)nc(C#N)nc21`: the pIC50 in assay [1] is 4.85; with Trypanosoma brucei, 5.77; at Cathepsin B it was less than 4.52; at Procathepsin L, 5.36.
For `CCCCn1cnc2c(NCc3ccc(Cl)cc3)nc(C#N)nc21`, in that order: 5.00, 6.07, less than 4.52 and 5.30.
The matching figures for `Cc1cccc(CNc2nc(C#N)nc3c2ncn3C2CCCC2)c1`: less than 4.60, 5.96, less than 4.52 and 4.98.
The matching figures for `N#Cc1nc(NCc2ccc(Cl)cc2)c2ncn(CC3CCCCC3)c2n1`: less than 4.60, less than 5.00, less than 4.52 and less than 4.52.
Consider `N#Cc1nc(NC2CCCCC2)c2ncn(Cc3ccccc3)c2n1`, for which the pIC50 in assay [1] is 5.64; in the assay on Trypanosoma brucei, 6.48; on Cathepsin B it was 4.75; against Procathepsin L, 5.42.
The matching figures for `CCCCCCNc1nc(C#N)nc2c1ncn2CC1CCCCC1`: less than 4.60, 5.44, less than 4.52 and less than 4.52.
The matching figures for `CC(Nc1nc(C#N)nc2c1ncn2Cc1ccccc1)c1ccccc1` (stereo not drawn): less than 4.60, 5.89, less than 4.52 and less than 4.52.
For `Cc1cccc(CNc2nc(C#N)nc3c2ncn3Cc2ccccc2)c1`, in that order: 5.48, 6.32, less than 4.52 and 4.98.
With `N#Cc1nc(NCc2ccccc2)c2ncn(C3CCCC3)c2n1`, the pIC50 was less than 4.60 in assay [1], 5.77 in the assay on Trypanosoma brucei, less than 4.52 at Cathepsin B and 4.87 against Procathepsin L.
For `N#Cc1nc(NCc2ccccc2)c2ncn(Cc3ccccc3)c2n1`, in that order: 5.22, 5.70, less than 4.52 and 4.91.
For `CCCn1cnc2c(NC3CCCCC3)nc(C#N)nc21`, the pIC50 in assay [1] was 5.08; in the assay on Trypanosoma brucei, 4.92; against Cathepsin B, 4.72; against Procathepsin L it was 5.60.
